From PubChem
Sampled rows, rich in hits. Any-hit rate of the full collection: about 0.74%.
ARFGAP1 inh – inhibits rat ARF GTPase activating protein 1; Arfgap1-stimulated ARF1 GTP hydrolysis, GDP FP detection; inhibition, % at 16.5 µM; actives 0.26% (n = 360,000); AID 651572;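 active = inhibition above a per-plate limit, mean inhibition of low control wells plus 3 SD, cut at about 25% in these data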
Target sequence (Q62848 1-136 limits assumed): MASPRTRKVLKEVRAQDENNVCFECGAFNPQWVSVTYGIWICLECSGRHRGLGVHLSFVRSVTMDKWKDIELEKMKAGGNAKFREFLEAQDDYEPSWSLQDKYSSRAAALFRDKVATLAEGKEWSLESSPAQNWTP
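Material: rat Arfgap1 GAP domain (His6, aa 1-136), purified enzyme. Also added: human ARF1(Δ1-17)-GTP substrate. Compound dosing: 16.5 µM single point, 1.26% DMSO. Timing: enzyme reaction 120 min at 25 °C after 20 min preincubation. Signal: GDP detection by fluorescence polarization. Read-out basis: percent inhibition of GAP-stimulated GDP formation, scaled between DMSO and no-Arfgap1 medians.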
Tn6 DDE FP – DD(E)-Tn6 binding inhibition, primary FP screen; P02675; Fibrin DD(E) TRITC-Tn6 fluorescence polarization displacement; inhibition, % at 8.3 µM; actives 0.21% (n = 370,000); AID 720509;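 active = inhibition above a per-campaign cutoff: mean of compounds within control limits plus 3 SD, cut at about 15% in these data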
ASAP1 inh – inhibitors of human ASAP1 ArfGAP activity; inhibition, % at 16.5 µM; Q9ULH1; ASAP1-stimulated ARF1 GTP hydrolysis, GDP FP detection; actives 0.19% (n = 360,000); in the data active = inhibition above about 25%
Target sequence (Q9ULH1 325-724 limits assumed): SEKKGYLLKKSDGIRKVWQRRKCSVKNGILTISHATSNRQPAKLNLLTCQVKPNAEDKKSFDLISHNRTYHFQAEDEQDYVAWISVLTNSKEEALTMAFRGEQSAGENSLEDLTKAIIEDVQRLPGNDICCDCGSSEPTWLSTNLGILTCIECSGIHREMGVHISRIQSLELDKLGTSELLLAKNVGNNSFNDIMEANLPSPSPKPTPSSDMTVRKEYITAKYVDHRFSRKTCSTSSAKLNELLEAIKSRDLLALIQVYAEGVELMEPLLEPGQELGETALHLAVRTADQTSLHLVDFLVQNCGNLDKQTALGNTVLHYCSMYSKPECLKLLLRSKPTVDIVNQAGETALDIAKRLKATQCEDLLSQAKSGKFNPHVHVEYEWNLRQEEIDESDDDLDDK
Tn7 DDE FP – DD(E)-Tn7 binding inhibition, primary FP screen; P02675; inhibition, % at 8.3 µM; AID 720508; FP displacement of FITC-Tn7 peptide from fibrin DD(E); 0% = median of compound wells per plate; actives 0.13% (n = 370,000);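 active = inhibition above the mean of compounds falling within the control limits plus 3 SD of them, cut at about 14% in these data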
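Measure: % inhibition scaled between sample-field median and high-control FP; Test system: human fibrin DD(E); Quantity: 2 µM final DD(E) protein; Doses: one dose, 8.3 µM nominal; Schedule: compound with protein 10 min, then 3 h after probe, room temperature; Detection: fluorescence polarization; Medium: Tris buffer with calcium and detergent, pH 7.8.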
ASAP1 inh confirm – ASAP1 inhibition confirmed; actives 37% (n = 620); shares compounds with ASAP1 inh; inhibition, % at 16.5 µM; ASAP1-stimulated Arf1 GTPase, GDP fluorescence polarization;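 active = mean inhibition over triplicates exceeds the hit threshold derived for the earlier primary screening run, cut at about 25% in these data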
ARFGAP1 confirm – confirmation of rat ARFGAP1 inhibitors. inhibition, % at 16.5 µM. ARFGAP1-stimulated ARF1 GTP hydrolysis, GDP tracer FP. actives 30% (n = 890). AID 651608. shares compounds with ARFGAP1 inh;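 active = average inhibition over triplicates above the hit cutoff set in the earlier primary screen, cut at about 25% in these data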
Tn7 DDE conf – confirmation of inhibitors of Tn7 binding to human fibrin DD(E); shares compounds with Tn7 DDE FP; FP displacement of TRITC-Tn7 peptide from DD(E); 0% set at plate's compound-well median; inhibition, % at 8.3 µM; actives 5% (n = 460); AID 720628;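 active = inhibition above the campaign cutoff, the mean of compounds within control limits plus 3 SD, cut at about 14% in these data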;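 note: displacers lower polarization since freed probe rises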
DDE Tn7 FP ctr – counter-screen for inhibitors of Tn7 peptide binding to fibrin DD(E). shares compounds with Tn7 DDE FP. TRITC-Tn7 probe displacement, fluorescence polarization. inhibition, % at 8.3 µM. actives 3% (n = 460);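 active = inhibition above the cutoff, the mean of compounds lying between the control bounds plus 3 SD of those compounds, cut at about 17% in these data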
DDE Tn6 FP ctr – DD(E)-Tn6 binding inhibition, counter-screen; shares compounds with Tn6 DDE FP; Fibrin DD(E), TRITC-Tn6 fluorescence polarization displacement; 0% = median of compound wells, not DMSO; inhibition, % at 8.3 µM; actives 2% (n = 680); AID 720621;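 active = inhibition above the mean of test compounds lying between the control limits plus 3 SD of those, cut at about 14% in these data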
Tn6 DDE conf – confirmation of inhibitors of Tn6 binding to human fibrin DD(E); shares compounds with Tn6 DDE FP; FP displacement of TRITC-Tn6 peptide from DD(E); 0% = per-plate median of test wells; inhibition, % at 8.3 µM; actives 10% (n = 680); AID 720631;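 active = inhibition above the mean of compounds lying within the control limits plus 3 SD, cut at about 16% in these data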
Of the large screens only hits and unclear results are named; the others gave an inactive call (follow-up assays come after a bar, where shown).

FC(F)(F)c1cccc(NC2=NCCCS2)c1	Tn7 DDE FP 13.8 | Tn7 DDE conf inactive | DDE Tn7 FP ctr inactive
CC(c1ccccc1)n1cc(C(=O)NC2CCCC2)nn1 (stereo not given)	none (no result: ARFGAP1 inh, ASAP1 inh)
N#CCC[C@@H]1CC[C@]2(CCCN(Cc3ccncc3)C2)O1	none (no result: ARFGAP1 inh, ASAP1 inh)
CCOC(=O)CC[C@@H]1CC[C@]2(CCCN(Cc3ccccn3)C2)O1	none (no result: ARFGAP1 inh, ASAP1 inh)
O=C(CCc1ccccc1)N1Cc2cc(N3CCOCC3)ccc2-n2nncc2C1	none
COc1ccc(Cc2cn(C)c(N)n2)cc1	none (no result: ARFGAP1 inh, ASAP1 inh)
COC(=O)C1C(c2ccc(I)cc2)CC2CCC1N2C (stereo not given)	ASAP1 inh 25.5 | ASAP1 inh confirm inactive
CCC(C)NC(=O)c1c(N)n(CCCOC)c2nc3ccccc3nc12 (stereo not given)	ASAP1 inh 27.2 | ASAP1 inh confirm inactive
O=C(CCc1ccccc1)N1Cc2cc(N3CCCCC3)ccc2-n2nncc2C1	ARFGAP1 inh 25.3 | ARFGAP1 confirm inactive
C=CCCC(NC(=O)OCc1ccccc1)P(=O)(Oc1ccccc1)Oc1ccccc1 (stereo not given)	none (no result: ARFGAP1 inh, ASAP1 inh)
CC(=O)N1c2ccccc2C(c2ccccc2)=NCC1C(=O)NC1CCCCC1 (stereo not given)	none (no result: ARFGAP1 inh, ASAP1 inh)
C[n+]1c(-c2ccccc2)c2cc(N)ccc2c2ccc(N)cc21	Tn6 DDE FP 49.1, Tn7 DDE FP 21.7 | Tn7 DDE conf inactive | DDE Tn7 FP ctr 124.4 | DDE Tn6 FP ctr inactive | Tn6 DDE conf 124.4
COc1cccc(-n2c(O)c(C=Nc3c(C)n(C)n(-c4ccccc4)c3=O)c(=O)[nH]c2=O)c1	none
COCCCn1c(N)c(C(=O)Nc2sc3c(c2C(=O)OC)CCCC3)c2nc3ccccc3nc21	ARFGAP1 inh 27.3, ASAP1 inh 29.1 | ASAP1 inh confirm inactive | ARFGAP1 confirm inactive
COC(=O)[C@@]1(O)c2c(oc3cccc(O)c3c2=O)C=C[C@H]1O	none (no result: ARFGAP1 inh, ASAP1 inh)
COC(=O)[C@H]1C[C@@]2(C)c3ccccc3N[C@H]2N1	none (no result: ARFGAP1 inh, ASAP1 inh)
CN(c1ccc(O)cc1)c1ccc([N+](=O)[O-])c2nonc12	none
COc1cccc(CN2CCCCC2c2cccnc2)c1 (stereo not given)	ARFGAP1 inh 25.1 | ARFGAP1 confirm inactive
Nc1ccc2ccc3cccc[n+]3c2c1	Tn7 DDE FP 69.7 | Tn7 DDE conf 24.8 | DDE Tn7 FP ctr inactive
COc1ccccc1Oc1c(C)oc2cc(OC(=O)N(C)C)ccc2c1=O	ARFGAP1 inh 26.6 | ARFGAP1 confirm inactive
O=c1cc(C(F)(F)F)c2cc3c4c(c2o1)CCCN4CCC3	Tn7 DDE FP 32.9 | Tn7 DDE conf inactive | DDE Tn7 FP ctr inactive
Nc1ccc2nonc2c1[N+](=O)[O-]	Tn7 DDE FP 20.0 | Tn7 DDE conf inactive | DDE Tn7 FP ctr inactive
CCCOc1ccc(C(C)=O)cc1Cc1c(O)[nH]c(=S)[nH]c1=O	ARFGAP1 inh 25.5 | ARFGAP1 confirm inactive
O=C1C2CC=CCC2C(=O)N1SC(Cl)(Cl)Cl (stereo not given)	none
O=[N+]([O-])c1ccc(NCc2ccccc2)c2nonc12	Tn6 DDE FP 21.3, Tn7 DDE FP 61.1 | Tn7 DDE conf 46.2 | DDE Tn7 FP ctr 27.1 | DDE Tn6 FP ctr 46.2 | Tn6 DDE conf 27.1
NCCc1ccc(O)cc1	ARFGAP1 inh 29.5 | ARFGAP1 confirm inactive
COc1ccc(-n2c(O)c(C=Nc3c(C)n(C)n(-c4ccccc4)c3=O)c(=O)[nH]c2=O)cc1	Tn6 DDE FP 16.9
Cc1cc(O)c2c(c1)C(=O)[C@@]13C(=C2O)C(=O)[C@H]2C(O)[C@@H]1[C@H]1C(O)[C@@H]3C(=O)C3=C(O)c4c(O)cc(C)cc4C(=O)[C@@]312 (stereo not given in full)	none (no result: ARFGAP1 inh, ASAP1 inh)
CC[N+](C)(CC)CCCCOc1ccc2c(c1)C(=O)c1cc(OCCCC[N+](C)(CC)CC)ccc1-2	ARFGAP1 inh 25.6 | ARFGAP1 confirm inactive
CCOC(=O)CC[C@@H]1CC[C@]2(CCCN(Cc3ccncc3)C2)O1	none (no result: ARFGAP1 inh, ASAP1 inh)
c1ccc(Cn2nnnc2C2CN=C(c3ccccc3)c3ccccc3N2)cc1 (stereo not given)	none (no result: ARFGAP1 inh, ASAP1 inh)
CC1CC(C)CN(C(=O)COC(=O)c2cn(C)c3ccccc23)C1 (stereo not given)	ARFGAP1 inh 42.1 | ARFGAP1 confirm 49.4
O=C1C=C(N2CC2)c2ccccc2C1=O	ASAP1 inh 30.6 | ASAP1 inh confirm inactive
COc1ccc(CN2CCCCC2c2cccnc2)cc1C (stereo not given)	none
O=Cc1cn(Cc2ccc(F)cc2)c2ccccc12	ASAP1 inh 25.0 | ASAP1 inh confirm inactive
O=C(NCCN1CCC2(CC1)C(=O)NCN2c1ccccc1)c1ccc(F)c(F)c1	none
COCCNC(=O)c1ccc(N2CC3CC(C2)c2cccc(=O)n2C3)c([N+](=O)[O-])c1 (stereo not given)	ARFGAP1 inh 35.3 | ARFGAP1 confirm inactive
CCOc1ccc(C(C)=O)cc1Cc1c(O)[nH]c(=S)[nH]c1=O	none
CC(C)(C)NC(=O)CN1C(=O)[C@@H](Cc2c[nH]c3ccccc23)N=C(c2ccccc2)c2ccccc21	none (no result: ARFGAP1 inh, ASAP1 inh)
Cc1ccc(Cn2cc(C=O)c3ccccc32)cc1	none
CC(C)(C)n1nnnc1C1CN=C(c2ccccc2)c2ccccc2N1 (stereo not given)	none (no result: ARFGAP1 inh, ASAP1 inh)
COc1ccc(Oc2c(C)oc3cc(OC(=O)N(C)C)ccc3c2=O)cc1	none
COC(=O)C1C(c2ccc(Cl)cc2)CC2CCC1N2C (stereo not given)	none
C[C@]12CC[C@@H](O)C[C@@H]1CC[C@@H]1[C@@H]2CC[C@]2(C)C(=O)CC[C@@H]12	Tn7 DDE FP 15.8
CCc1c(C(=O)NN2C(=O)C3C4CCC(O4)C3C2=O)csc1C (stereo not given)	ASAP1 inh 25.8 | ASAP1 inh confirm inactive
